From paper PMC4207547 (Journal of Medicinal Chemistry, 2014)
Entries after “also recorded” stand apart in the source; their conditions may differ.

What was measured:
C5a-induced Ca2+ flux = C5a-induced Ca2+ flux in hPMNs; format: cell-based, human; conditions: for effect on C5a-induced Ca2+ flux, in words: hPMNs, concentrations up to 5 μM
Method in brief: (§1)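 Human PMNs were isolated from healthy donor blood by dextran sedimentation, Histopaque 1077 gradient and hypotonic red cell lysis (>95% pure, >98% viable). Cells were dye-loaded (FLIPR Calcium 3) in Ca/Mg-free HBSS with 10 mM HEPES plus test compound or 1% DMSO for 30 min at 37 °C. They were then resuspended in HBSS+ with compound re-added, at 10^5 cells/well. Agonist final: C5a 50 nM, fMLF 10 nM. Fluorescence (ex 485/em 525 nm) was read every 5 s for 240–500 s at room temperature, max–min as % of DMSO control.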

PAF-induced Ca2+ flux = PAF-induced Ca2+ flux in hPMNs; format: cell-based, human; conditions: for effect on PAF-induced Ca2+ flux, in words: hPMNs, concentrations up to 5 μM
[1] = system: CXCR2-mediated phosphorylation of ERK1/2; assay: CXCL8-induced ERK1/2 phosphorylation in HEK293 cells expressing CXCR2; format: cell-based, human; conditions: 10 μM compound, CXCL8 100 ng/mL, 0–30 min
Method in brief: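 G418-selected HEK293 pool stably expressing human CXCR2, 5 × 10^6 cells per 60 mm plate. […] Lysis was at 0, 5, 15 and 30 min in SDS/deoxycholate/Triton buffer with PMSF, aprotinin and leupeptin. Phospho-ERK1/2 and total ERK1/2 were detected by Western blot.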

male CD1 Swiss mice = assay: Murine air-pouch model of inflammation; format: in vivo, mouse; conditions: 0.2 mg/kg iv, 3 h before 2% carrageenan; vs positive control cohort, p < 0.01
Method in brief: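 Dorsal air pouch in 10–15-week-old male CD1 Swiss mice: 2 mL air sc, reinflated with 1.5 mL next day. Test compound (0.02 or 0.20 mg/kg) in PEG400:DMF:saline 20:20:80, or vehicle, was given iv by tail vein, n = 5 per cohort. After 3 h, 1 mL PBS or 2% carrageenan in PBS was injected into the pouch. Pouch fluid plus a 2 mL PBS wash was collected 4 h later; cells were counted by trypan blue on a hemocytometer. Student's t-test vs carrageenan/vehicle cohort.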

CXCR1 and CXCR2 = assay: CXCL8-stimulated Ca2+ flux in hPMNs; format: cell-based, human; conditions: 1 μM compound
Method in brief: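 Human PMNs isolated from blood by dextran sedimentation, Histopaque 1077 gradient and hypotonic red-cell lysis (>95% pure, >98% viable). Cells loaded with FLIPR Calcium 3 dye in Ca2+/Mg2+-free HBSS with 10 mM HEPES plus test compound or DMSO (1% final), 37 °C, 30 min. They were then pelleted and resuspended in HBSS with Ca2+/Mg2+, and compound was re-added at the same concentration. Fluorescence was read at 10^5 cells/well: 15 s basal, then agonist injected.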

CXCR2 [2] = target: T1, CXCR2 (Homo sapiens, UniProt P25025); assay: Competition [125I]-CXCL8 binding assay, HEK293-hCXCR2 membranes; conditions: up to 10 μM compound, 25 pM radioligand
T1 sequence (P25025 1-360): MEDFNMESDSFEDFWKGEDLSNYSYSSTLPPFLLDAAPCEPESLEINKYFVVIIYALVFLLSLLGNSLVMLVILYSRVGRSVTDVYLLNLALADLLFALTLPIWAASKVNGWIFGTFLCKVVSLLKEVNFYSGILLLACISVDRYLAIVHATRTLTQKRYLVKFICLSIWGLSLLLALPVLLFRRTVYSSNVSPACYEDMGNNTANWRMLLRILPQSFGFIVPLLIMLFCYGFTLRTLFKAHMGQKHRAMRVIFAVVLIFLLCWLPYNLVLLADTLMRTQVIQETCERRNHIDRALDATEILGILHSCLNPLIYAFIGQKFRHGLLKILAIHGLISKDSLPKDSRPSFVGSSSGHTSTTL

CXCR2 [3] = target: T1, CXCR2; assay: CXCR2 cell surface expression by flow cytometry in HEK293 cells; format: cell-based; conditions: 10 μM, 60 min exposure
Method in brief: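 Stable HEK293-CXCR2 cells were pretreated with 1% DMSO vehicle or test compound for 60 min; untransfected HEK293 served as negative isotype control. Cells were stained with PE-conjugated anti-human CXCR2 mouse monoclonal (1:100) at 4 °C for 60 min, washed, and fixed in 2% formaldehyde/PBS. PE signal was quantified by flow cytometry; data representative of three independent experiments.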

fMLF-induced Ca2+ flux = fMLF-induced Ca2+ flux in hPMNs; format: cell-based, human; conditions: for effect on fMLF-induced Ca2+ flux, in words: hPMNs, concentrations up to 5 μM
Method in brief: as §1

- IC50 (C5a-induced Ca2+ flux; Homo sapiens, read-out: IC50, C5a-induced Ca2+ flux): > 5 µM
- IC50 (PAF-induced Ca2+ flux; Homo sapiens, read-out: IC50, PAF-induced Ca2+ flux): > 5 µM
- competition of [125I]-CXCL8 binding to CXCR2 membranes, in words (CXCR2 [2]): failed to compete
- competition of [125I]-CXCL8 binding to CXCR2 membranes, in words (CXCR2 [2]; listed as SX-517): unable to compete
- effect on cell surface expression of CXCR2, in words (CXCR2 [3]): did not significantly alter
- IC50 (fMLF-induced Ca2+ flux; Homo sapiens, read-out: IC50, fMLF-induced Ca2+ flux): > 5 µM
SMILES: O=C(Nc1ccc(F)cc1)c1ccc(SCc2ccccc2B(O)O)nc1 [Compound 7, 2-((5-(4-Fluorophenylcarbamoyl)pyridin-2-ylthio)methyl)phenylboronic acid]
- effect on C5a-induced Ca2+ flux, in words (C5a-induced Ca2+ flux): failed to inhibit; also recorded: no inhibition
- effect on C5a-induced Ca2+ flux, in words (C5a-induced Ca2+ flux; listed as SX-517): no effect
- effect on PAF-induced Ca2+ flux, in words (PAF-induced Ca2+ flux): failed to inhibit; also recorded: no inhibition
- effect on PAF-induced Ca2+ flux, in words (PAF-induced Ca2+ flux; listed as SX-517): no effect
- effect on CXCL8-induced ERK1/2 phosphorylation, in words [1]: completely blocked; also recorded: directly antagonized
- effect on CXCL8-induced ERK1/2 phosphorylation, in words ([1]; listed as SX-517): antagonized
- total cell count in inflammatory pouch infiltrate, in words (male CD1 Swiss mice): significant reduction; also recorded: significantly reduced
- effect on CXCL8-stimulated Ca2+ flux, in words (CXCR1 and CXCR2): completely eliminate
- effect on fMLF-induced Ca2+ flux, in words (fMLF-induced Ca2+ flux): failed to inhibit; also recorded: no inhibition
- effect on fMLF-induced Ca2+ flux, in words (fMLF-induced Ca2+ flux; listed as SX-517): no effect
